Hits are enriched below; roughly 1.8% of the tested compounds scored in any of these assays.
HKDC1 inhibitor: HKDC1 hexokinase inhibitors, primary screen, biochemical, fluorescence, uHTS. Q2TB90. recombinant HKDC1, G6PDH/diaphorase resazurin coupled fluorescence. inhibition, % at 20 µM. 340,000 compounds, 0.16% hits. AID 493160, 2011;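 active means inhibition above about 35% when tested at 20 µM, limit read from the data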
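Incubation: 90 min at room temperature in dark / Material: recombinant HKDC1 (HK5) hexokinase enzyme, produced in-house / Quantity: enzyme 5 µg/mL final / Compound: one dose of 20 µM, 1% DMSO / Reagent: glucose and ATP substrates / Buffer or medium: Tris pH 8.0 buffer with MgCl2, Tween-20, BSA, BME / Technique: resorufin fluorescence at 613 nm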
Scp-1 inhibitor: Scp-1 phosphatase inhibitors, primary screen, biochemical, colorimetric, uHTS; Recombinant Scp1, phosphopeptide, malachite green phosphate absorbance; Carboxy-terminal domain RNA polymerase II polypeptide A small phosphatase 1 (Homo …; inhibition, % at 20 µM; 340,000 compounds, 0.88% hits;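 active means inhibition above about 50% at 20 µM, limit read from the data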
Target sequence (Q9GZU7 76-261 limits assumed): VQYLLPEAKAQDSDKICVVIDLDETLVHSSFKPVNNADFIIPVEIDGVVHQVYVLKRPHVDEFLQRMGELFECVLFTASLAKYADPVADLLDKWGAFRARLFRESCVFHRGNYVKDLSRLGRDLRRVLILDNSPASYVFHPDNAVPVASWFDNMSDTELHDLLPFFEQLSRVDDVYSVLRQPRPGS
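Test system: SCP-1 catalytic domain; Buffer or medium: Acidic Tris acetate buffer with magnesium and detergent; Also added: Phosphorylated 17-residue peptide substrate; Compound: single 20 µM dose, 1% DMSO; Schedule: enzyme reaction 45 min at room temperature, colour 5 min, stabilisation 30 min; Signal: Phosphate-binding colour reagent, absorbance read at 630 nm.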
STEP block: STEP phosphatase inhibitors, primary screen, biochemical, fluorescence intensity, uHTS; 360,000 compounds, 0.25% hits; Tyrosine-protein phosphatase non-receptor type 5 (Homo sapiens), P54829; inhibition, % at 20 µM; recombinant STEP, OMFP fluorogenic substrate;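 active means inhibition at 20 µM, scaled per plate between control wells, above about 37%, limit read from the data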
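System: STEP (striatal-enriched tyrosine phosphatase) enzyme, cell-free; medium: Bis-Tris pH 6.0 buffer with DTT, detergent; dosing: 20 µM, 1% DMSO; times: reaction 20 min, ambient temperature; detection: fluorescence, 480/540 nm; read-out basis: normalized % inhibition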
LMPTP block: LMPTP phosphatase inhibitors, primary screen, biochemical, fluorescence intensity, uHTS; Low molecular weight phosphotyrosine protein phosphatase (Homo sapiens), P24666; recombinant LMPTP-A, OMFP fluorogenic substrate; inhibition, % at 20 µM; 360,000 compounds, 0.22% hits; AID 651560, 2012;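 active means compounds that cut the enzyme signal by at least half of the control window in the single-dose screen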
Target sequence (P24666 whole entry, looked up): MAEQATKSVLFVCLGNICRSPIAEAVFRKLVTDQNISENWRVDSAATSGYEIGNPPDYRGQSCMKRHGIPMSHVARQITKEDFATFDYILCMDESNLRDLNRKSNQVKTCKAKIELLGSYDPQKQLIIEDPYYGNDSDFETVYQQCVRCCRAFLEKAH
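Buffer or medium: Bis-Tris pH 6.0, DTT, detergent; Assay system: LMPTP-A enzyme; Quantity: 0.625 nM enzyme; Detection: endpoint fluorescence intensity; Times: 50 min dark incubation at room temperature; Controls: substrate-only low control, DMSO enzyme-plus-substrate high control; Doses: single 20 µM dose; Read-out: percent inhibition versus substrate-only and uninhibited controls; Reagent: 400 µM OMFP.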
SUMO1-SIM PPI: modulators of SUMO1 protein-protein interactions, primary screen, biochemical, uHTS; 360,000 compounds, 0.33% hits; SUMO1 binding to a labelled peptide, TR-FRET, 1 h; Small ubiquitin-related modifier 1 (Homo sapiens), P63165; AID 602429, 2012; inhibition, % at 20 µM; in the data active means inhibition above about 37%
Target sequence (P63165 whole entry, looked up): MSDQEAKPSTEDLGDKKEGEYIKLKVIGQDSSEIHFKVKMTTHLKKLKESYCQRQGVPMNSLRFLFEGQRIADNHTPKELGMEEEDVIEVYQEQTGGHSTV
DNMT1 inh: human DNMT1 methyltransferase inhibitors, primary screen, biochemical, molecular beacon, fluorescence, HinP1I cleavage, uHTS; AID 588458, 2011; 360,000 compounds, 0.83% hits; inhibition (reported as % activation of signal), % at 10 µM; DNA (cytosine-5)-methyltransferase 1 (Homo sapiens), P26358; in the data active means inhibition above about 50%
DNMT1 interf DR: spectral interference with molecular beacon fluorescence, dose response, artefact control for DNMT1 inhibitor project, biochemical, fluorescent molecular beacon; shares compounds with DNMT1 inh; spectral interference counter-screen; IC50, µM; 200 tested, under 10 active; AID 602382, 2012; call rule not given here
DNMT1 confirm: DNMT1 methyltransferase inhibitor retest, confirmation, biochemical, molecular beacon, fluorescence, single concentration; shares compounds with DNMT1 inh; DNMT1 molecular beacon HinP1I cleavage; inhibition, % at 10 µM; 2,300 compounds, 8% hits; AID 602385, 2012;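 active means average inhibition of at least 30% in the single-concentration confirmation test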
DNMT1 interf: beacon fluorescence artifact counter-screen | activation (fluorescence interference), % at 10 µM | 2,300 compounds, 1% hits | DNMT1 molecular beacon spectral interference counterscreen, fluorescence 485/520 | shares compounds with DNMT1 inh | AID 602387;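 active means activation of at least 30% at 10 µM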;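 further: DNMT1 catalytic domain with a HinP1I cleavage step and a FAM/dabcyl DNA beacon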
Of the large screens only hits and unclear results are named; the others gave an inactive call (follow-up assays come after a bar, where shown).

CC1=NN(c2cccc(C(=O)O)c2)C(=O)/C1=C\C=C\c1ccco1	Scp-1 inhibitor 80, STEP block 41, DNMT1 inh 106 | DNMT1 interf DR inactive | DNMT1 confirm 107 | DNMT1 interf inactive
CN(C)CC1CCC/C(=C\c2ccc(OC(=O)/C=C/c3ccc(Cl)c(Cl)c3)cc2)C1=O (stereo not drawn)	DNMT1 inh 50 | DNMT1 confirm inactive | DNMT1 interf inactive
CC1(C)CC(NC(=O)c2ccccc2)CC(C)(C)N1	DNMT1 inh 101 | DNMT1 confirm inactive | DNMT1 interf inactive
CCC(C)(C)n1nnnc1C(c1ccc2ncccc2c1)N1CCN(Cc2ccc3c(c2)OCO3)CC1 (stereo not drawn)	none
COc1cccc(-c2nc(-c3ccc(NC(=O)c4cccnc4)cc3)no2)c1	none
CC(Sc1nnc(-c2ccco2)n1N)C(=O)NCc1ccc2c(c1)OCO2 (stereo not drawn)	none
Cc1cc[n+](CC(=O)c2ccc(NC(=O)c3ccccc3)cc2)c2ccccc12	DNMT1 inh 53 | DNMT1 confirm inactive | DNMT1 interf inactive
COc1ccc(/C=C/C(=O)NC(=S)Nc2ccc(S(=O)(=O)N=C(N)N)cc2)cc1OC	DNMT1 inh 61 | DNMT1 confirm inactive | DNMT1 interf inactive
Cc1cc(=O)oc2cc(NC(=O)C3CCCC3)ccc12	none
Clc1ccc(OCc2nn3c(-c4ccccc4)nnc3s2)c(Cl)c1	DNMT1 inh 59 | DNMT1 confirm inactive | DNMT1 interf inactive
COc1ccc(CC(=O)Nc2ccc(-c3noc(-c4cccc(OC)c4)n3)cc2)cc1	DNMT1 inh 61 | DNMT1 confirm inactive | DNMT1 interf inactive
C=CCC[C@H](Cc1ccc(F)cc1)C(=O)OC[C@H](Cc1c[nH]c2ccccc12)NC(=O)[C@@H](CC=C)CC(=O)N[C@@H](CO)Cc1ccccc1	DNMT1 inh 69 | DNMT1 confirm inactive | DNMT1 interf inactive
CC1CCCCN1CCNC(=O)c1ccc2c(c1)N(Cc1cccc(Cl)c1)C(=O)c1ccccc1S2(=O)=O (stereo not drawn)	DNMT1 inh 86 (no result: HKDC1 inhibitor, Scp-1 inhibitor) | DNMT1 confirm inactive | DNMT1 interf inactive
Cc1cc(C)cc(NC(=O)C(OC(=O)c2ccc(NC(=O)CC#N)cc2)c2ccccc2)c1 (stereo not drawn)	none
CCOC(=O)c1ccc(N/N=C/c2cc(Br)cc([N+](=O)[O-])c2O)cc1	DNMT1 inh 70 | DNMT1 confirm inactive | DNMT1 interf inactive
Cc1cc(=O)[nH]c(N/N=C/CCc2ccccc2)n1	DNMT1 inh 56 | DNMT1 confirm inactive | DNMT1 interf inactive
COc1cccc(NC(=O)c2sc3nc(N4CCOCC4)c4c(c3c2N)CCCC4)c1	none
Cc1ccc(C(=O)N2CCN(c3ccc(NC(=O)Cc4ccccc4)cc3)CC2)cc1	none
O=C(NC1CCCCC1)c1cccc(OCc2ccccc2)c1	none
Cc1cc(=O)oc2cc(NC(=O)c3ccccc3OC(F)F)ccc12	none
COc1ccc(N2Nc3n[nH]c(N)c3N2)cc1	none
COC(=O)c1ccc(-n2c(C)cc(C(=O)CCl)c2C)cc1	none
CCc1ccc(/C=N/N2CCN(c3ccccn3)CC2)cc1	DNMT1 inh 75 | DNMT1 confirm inactive | DNMT1 interf inactive
Cn1c(SCC(=O)NC(=O)NCc2ccccc2)nnc1C(F)(F)F	none
CC1=C(C)CC(C(=O)NCc2ccccc2F)C(C(=O)O)C1 (stereo not drawn)	none (no result: HKDC1 inhibitor, Scp-1 inhibitor)
COc1ccc2nc(C)cc(Nc3ccc(N4CCN(C)CC4)cc3)c2c1	DNMT1 inh 70 | DNMT1 interf DR inactive | DNMT1 confirm 33 | DNMT1 interf inactive
CC1CC(NC(=O)N(C)C)N(C)C(=O)N1 (stereo not drawn)	DNMT1 inh 66 | DNMT1 confirm inactive | DNMT1 interf inactive
CNS(=O)(=O)c1ccc(NC(=O)c2cnn3c(C(F)F)cc(-c4ccccc4)nc23)cc1	DNMT1 inh 53 | DNMT1 confirm inactive | DNMT1 interf inactive
O=[N+]([O-])c1ccc(Nc2ccccc2)c2nonc12	none
Cc1cccc(-n2cnc(C(=O)N/N=C\c3ccc(Br)cc3)c2)n1	DNMT1 inh 52 | DNMT1 confirm inactive | DNMT1 interf inactive
Cc1ccc(S(=O)(=O)c2nc(-c3ccc(F)cc3)oc2N2CCOCC2)cc1	none
CCN(CC)CCn1c2ccccc2c2cnc(N)c(C#N)c21	DNMT1 inh 61 | DNMT1 interf DR inactive | DNMT1 confirm 38 | DNMT1 interf inactive
COc1ccc(CCn2c(-c3ccc(F)cc3)nc3c(c(=O)c4ccccc4n3C)c2=O)cc1OC	none
O=C(NCC1CC1)c1ccc2sc([C@@H]3O[C@H](CO)[C@H](O)[C@H](O)[C@H]3O)nc2c1	none (no result: HKDC1 inhibitor, Scp-1 inhibitor)
CC(C)(C)c1ccc(OCC(=O)Nc2ccc(-c3nc4cccnc4o3)cc2)cc1	DNMT1 inh 55 | DNMT1 confirm inactive | DNMT1 interf inactive
COC(=O)[C@@]12CCCCN1[C@H](c1ccc(SC3CCCCC3)c(OC)c1)[C@@H]1C(=O)N(C)C(=O)[C@@H]12	none
CSc1nc(C)cc(OCCNS(=O)(=O)c2cc(C)ccc2C)n1	DNMT1 inh 67 | DNMT1 confirm inactive | DNMT1 interf inactive
O=C1NN(c2ccc(Cl)cc2)C(=O)/C1=C\c1ccc(-c2cccc(C(=O)O)c2)o1	Scp-1 inhibitor 94, STEP block 97, LMPTP block 82, SUMO1-SIM PPI 40, DNMT1 inh 95 | DNMT1 interf DR inactive | DNMT1 confirm 34 | DNMT1 interf inactive
C=CC[C@@H](CC(=O)N[C@@H](CO)Cc1ccccc1)C(=O)N[C@H](COC(=O)[C@@H](CC=C)Cc1ccc(F)cc1)Cc1ccccc1	DNMT1 inh 62 | DNMT1 confirm inactive | DNMT1 interf inactive
